From ChEMBL document CHEMBL1136695, “Novel and selective imidazole-containing biphenyl inhibitors of protein farnesyltransferase” (Bioorg Med Chem Lett, 2003)
Where “and” joins values, the source holds several entries; their conditions need not be identical. Identical values can stand only once.

Tests used:
[1] = biological target: Protein farnesyltransferase (Bos taurus, UniProt P29702+P49355); assay: In vitro inhibitory activity against farnesyltransferase (FTase); format: protein-complex assay
Outline: (§1)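 FTase and GGTase1 enzymes purified from bovine brain; inhibition measured in vitro by scintillation proximity assay (SPA), IC50 determined.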

[2] = biological target: Geranylgeranyl transferase type I (Bos taurus, UniProt P29702+Q5EAD5); assay: In vitro inhibition of geranylgeranyltransferase.; format: protein-complex assay; outline: as §1
[3] = Half-life time in rat was determined; format: ADME, organism-based; settings: in vivo
NIH3T3 [4] = assay: Effective concentration against Ha-RAS processing in NIH3T3 ras-transformed cells; format: functional, cell-based; settings: Mus musculus
[5] = Oral bioavailability in rat; format: ADME, organism-based; settings: in vivo
NIH3T3 [6] = assay: Inhibitory activity against NIH3T3 ras-transformed cells at 1 uM; format: functional; settings: Mus musculus

Row | Structure (SMILES) | IC50 [1] | IC50 [2] | other results
1 | Cc1ccccc1-c1cc(NCc2cncn2C)ccc1C#N | 1 µM |  | 
2 | Cn1cncc1CN(Cc1cccc(C#N)c1)c1ccc(C#N)c(-c2cccc3ccccc23)c1 |  | 0.15 µM | half-life [3]: < 1 h; EC50 (NIH3T3 [4]): 0.05 µM; bioavailability [5]: 10%
3 | Cc1ccccc1-c1cc(N(Cc2ccccc2)Cc2cnc[nH]2)ccc1C#N | 0.084 µM |  | 
4 | Cn1cncc1CN(Cc1ccnc(C#N)c1)c1ccc(C#N)c(-c2cccc3ccccc23)c1 | 0.00037 µM | 0.65 µM | EC50 (NIH3T3 [4]): 0.08 µM
5 | Cc1ccccc1-c1cc(N(Cc2ccc(C#N)cc2)Cc2cncn2C)ccc1C#N | 0.01 µM | 1 µM | inhibition at 1 µM (NIH3T3 [6]): 29%
6 | Cn1cncc1CN(c1ccc(C#N)c(-c2cccc3ccccc23)c1)S(=O)(=O)c1ccccc1 | 0.018 µM | 1.9 µM | 
7 | Cn1cncc1CN(C(=O)c1ccccc1)c1ccc(C#N)c(-c2cccc3ccccc23)c1 | 0.014 µM | 0.31 µM | 
8 | Cc1ccccc1-c1cc(N(Cc2ccccc2)Cc2cncn2C)ccc1C#N | 0.011 µM |  | 
9 | Cc1ccccc1-c1cc(N(Cc2cccc(C#N)c2)Cc2cncn2C)ccc1C#N | 0.00097 µM | 1.2 µM | EC50 (NIH3T3 [4]): 0.07 µM
10 | Cn1cncc1CN(Cc1ccc(C#N)cc1)c1ccc(C#N)c(-c2cccc3ccccc23)c1 | 0.0015 µM | 1 µM | inhibition at 1 µM (NIH3T3 [6]): 64%
11 | Cc1ccccc1-c1cc(C(OCc2ccccc2)c2cncn2C)ccc1C#N (stereo not given) | 0.065 µM |  | 
12 | Cn1cncc1CN(c1ccc(C#N)c(-c2cccc3ccccc23)c1)C1CCCCC1 | 0.0019 µM | 0.18 µM | 
13 | Cn1cncc1CN(Cc1ccccc1)c1ccc(C#N)c(-c2cccc3ccccc23)c1 | 0.0015 µM and 0.011 µM |  | 
14 | CCCCN(CCC1CCCCC1)Cc1ccc(C(=O)N[C@@H](CCSC)C(=O)O)c(-c2ccccc2C)c1 | 0.001 µM |  | 
15 | Cn1cncc1CN(Cc1cccc(Cl)c1)c1ccc(C#N)c(-c2cccc3ccccc23)c1 | 0.00045 µM | 0.23 µM | inhibition at 1 µM (NIH3T3 [6]): 45%
16 | NC(=O)N1CCC(CC(=O)N2CCC([C@H]3c4ncc(Br)cc4CCc4cc(Cl)cc(Br)c43)CC2)CC1 [LONAFARNIB] | 0.0078 µM |  | EC50 (NIH3T3 [4]): 0.16 µM
17 | Cn1cncc1[C@@](N)(c1ccc(Cl)cc1)c1ccc2c(c1)c(-c1cccc(Cl)c1)cc(=O)n2C [TIPIFARNIB] | 0.00057 µM |  | EC50 (NIH3T3 [4]): 0.002 µM
